Results on 110 compounds are retold here after ChEMBL document CHEMBL4371014, “Novel Allosteric Ligands of γ-Aminobutyric Acid Transporter 1 (GAT1) by MS Based Screening of Pseudostatic Hydrazone Libraries” (J Med Chem, 2018).

Molecules are shown by their SMILES.

The target of the experiment is Sodium- and chloride-dependent GABA transporter 1 (Mus musculus) (UniProt P31648). As to the kind of experiment: Inhibition of NO711 binding to mouse GAT1 expressed in HEK293 cell membranes assessed as residual binding at 1 uM preincubated for 4 hrs followed by NO711 addition and measured after 40 mins by LC-ESI-MS/MS analysis relative to control. The procedure, abridged:
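Single hydrazones formed in situ in the presence of mouse GAT1 from one aldehyde (1.0 µM) and hydrazine (200 µM). Formation ran 4 h, then NO711 MS marker was added for 40 min. Specifically bound NO711 was freed from the target and quantified by LC-ESI-MS/MS. Results are % remaining specific binding, means±SD of four replicates.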
In the case of `COc1cc(C=O)cc(OC)c1O`, the Activity amounted to 99%.
Take `COc1cc(F)ccc1-c1ccccc1C=O`: the Activity is 101%.
`COc1ccc(C=O)cc1`: the Activity was determined as 98%.
On to `COc1ccc(F)cc1-c1ccccc1C=O`, for which the Activity amounted to 108%.
Take `COc1cccc(F)c1-c1ccccc1C=O`: the Activity was found to be 112%.
Under `COc1ccccc1C=O` stands 108%; under `Cc1ccc(-c2cccc(C=O)c2)cc1`, 104%.
As for `Cc1ccc(-c2ccsc2C=O)c(C)c1`, the Activity is 124%.
Turning to `Cc1ccc(-c2ccsc2C=O)cc1`, the Activity came out at 109%.
`Cc1cccc2cc(C=O)c(Cl)nc12`: the Activity amounted to 103%.
Under `Cc1ccccc1-c1ccsc1C=O` stands 93%.
As for `Cc1ccsc1-c1ccccc1C=O`, the Activity was determined as 105%.
For `Cc1ccsc1-c1sc(C=O)cc1C`, the Activity was 106%.
Consider `Cn1c(C=O)ccc1-c1ccc(Cl)cc1`, for which the Activity is 101%.
In the case of `Cn1cnnc1Sc1ccc(C=O)o1`, the Activity came to 86%.
For `Nc1ncc(-c2ccccc2C=O)cn1`, the Activity is 121%.
Take `O=Cc1cc(Br)co1`: the Activity turned out to be 126%.
The same measure for `O=Cc1ccc(-c2cc(C(F)(F)F)cc(C(F)(F)F)c2)o1`: 103%; for `O=Cc1ccc(-c2cc(C(F)(F)F)ccc2Cl)o1`: 88%.
In the case of `O=Cc1ccc(-c2ccc(Br)cc2)o1`, the Activity is 97%.
For the compound `O=Cc1ccc(-c2ccc(C(F)(F)F)cc2Cl)o1`, the Activity worked out at 98%.
Consider `O=Cc1ccc(-c2ccc(Cl)cc2)o1`, for which the Activity stood at 75%.
As for `O=Cc1ccc(-c2ccc(Cl)cc2)s1`, the Activity came out at 107%.
Consider `O=Cc1ccc(-c2ccc(Cl)cc2Cl)o1`, for which the Activity was found to be 97%.
In the case of `O=Cc1ccc(-c2ccc(Cl)cc2F)o1`, the Activity was determined as 97%.
Consider `O=Cc1ccc(-c2ccc(Cl)cc2[N+](=O)[O-])o1`, for which the Activity is 72%.
The same measure for `O=Cc1ccc(-c2ccc(F)c(C(F)(F)F)c2)o1`: 99%.
Consider `O=Cc1ccc(-c2cccc(C(F)(F)F)c2)o1`, for which the Activity came out at 70%.
The same measure for `O=Cc1ccc(-c2cccc(Cl)c2)o1`: 103%; for `O=Cc1ccc(-c2cccc3ccccc23)o1`: 92%; for `O=Cc1ccc(-c2ccccc2)[nH]1`: 98%.
The same measure for `O=Cc1ccc(-c2ccccc2)o1`: 82%.
With `O=Cc1ccc(-c2ccccc2)s1`, the Activity turned out to be 112%.
`O=Cc1ccc(-c2ccccc2Br)o1`: the Activity came to 129%.
On to `O=Cc1ccc(-c2ccccc2C(F)(F)F)o1`, for which the Activity was found to be 90%.
`O=Cc1ccc(-c2ccccc2Cl)o1`: the Activity is 99%.
The same measure for `O=Cc1ccc(-c2ccccc2OC(F)(F)F)o1`: 88%; for `O=Cc1ccc(-c2ccn[nH]2)o1`: 93%.
The same measure for `O=Cc1ccc(Br)o1`: 127%; for `O=Cc1ccc(C#Cc2ccccc2)s1`: 90%.
`O=Cc1ccc(I)o1`: the Activity is 115%.
Consider `O=Cc1ccc([N+](=O)[O-])cc1`, for which the Activity is 113%.
For the compound `O=Cc1ccc2ccccc2n1`, the Activity was 114%.
In the case of `O=Cc1ccc[nH]1`, the Activity was 107%.
`O=Cc1cccc(-c2ccc(Cl)cc2)c1`: the Activity was found to be 108%.
Under `O=Cc1cccc(-c2ccc(F)cc2)c1` stands 122%; under `O=Cc1cccc(-c2ccccc2)c1`, 111%; under `O=Cc1cccc(Oc2ccccc2)c1`, 109%.
As to `O=Cc1ccccc1-c1cc(F)cc(F)c1`, the Activity worked out at 112%.
With `O=Cc1ccccc1-c1cc(F)ccc1F`, the Activity was 98%.
Under `O=Cc1ccccc1-c1ccc(F)cc1F` stands 97%.
Under `O=Cc1ccccc1-c1cccc(F)c1F` stands 107%; under `O=Cc1ccccc1-c1cccnc1`, 119%; under `O=Cc1ccccc1-c1cccs1`, 107%.
For `O=Cc1ccccc1-c1ccsc1`, the Activity came to 106%.
With `O=Cc1ccccc1-n1cccc1`, the Activity was determined as 92%.
In the case of `O=Cc1cccn1-c1ccc(C(F)(F)F)cc1`, the Activity is 87%.
As to `O=Cc1ccco1`, the Activity worked out at 107%.
In the case of `O=Cc1cccs1`, the Activity is 118%.
With `O=Cc1ccnc2ccccc12`, the Activity turned out to be 100%.
As for `O=Cc1cnc(-c2ccc3ccccc3c2)nc1`, the Activity worked out at 110%.
Consider `O=Cc1cnc(-c2cccc3ccccc23)nc1`, for which the Activity was found to be 124%.
The same measure for `O=Cc1cnc(-c2ccccc2)nc1`: 113%; for `O=Cc1cnc(-c2ccccc2F)nc1`: 116%.
`O=Cc1cnc(-c2ccccn2)nc1`: the Activity is 106%.
Take `O=Cc1cnc(-c2ccco2)nc1`: the Activity amounted to 118%.
For `O=Cc1cnc(-c2cccs2)nc1`, the Activity worked out at 103%.
For `O=Cc1cnc(N2CCCCC2)nc1`, the Activity stood at 108%.
Regarding `O=Cc1cnc(NCc2ccccc2)nc1`, the Activity is 118%.
As for `O=Cc1cnc(SCc2ccccc2)nc1`, the Activity came out at 116%.
For the compound `O=Cc1cncnc1`, the Activity amounted to 118%.
`O=Cc1csc2ccccc12`: the Activity was determined as 77%.
Under `O=Cc1sccc1-c1ccc(C(F)(F)F)cc1C(F)(F)F` stands 129%.
Consider `O=Cc1sccc1-c1ccc(Cl)cc1`, for which the Activity was determined as 113%.
As for `O=Cc1sccc1-c1ccc(Cl)cc1Cl`, the Activity worked out at 116%.
Under `O=Cc1sccc1-c1ccc(F)cc1F` stands 118%.
Turning to `O=Cc1sccc1-c1ccccc1`, the Activity was found to be 113%.
On to `O=Cc1sccc1-c1ccccc1Cl`, for which the Activity was 121%.
On to `O=Cc1sccc1-c1ccccc1F`, for which the Activity was 121%.
Under `O=Cc1sccc1-n1cccc1` stands 82%; under `COc1cc(F)ccc1-c1ccccc1/C=N/NC[C@@H]1CNC[C@H](C(=O)O)C1` (racemic), 80%; under `COc1ccc(/C=N/NC[C@@H]2CNC[C@H](C(=O)O)C2)cc1` (racemic), 85%.
`COc1ccc(F)cc1-c1ccccc1/C=N/NC[C@@H]1CNC[C@H](C(=O)O)C1` (racemic): the Activity stood at 72%.
For `COc1cccc(F)c1-c1ccccc1/C=N/NC[C@@H]1CNC[C@H](C(=O)O)C1` (racemic), the Activity is 70%.
For `COc1ccccc1/C=N/NC[C@@H]1CNC[C@H](C(=O)O)C1` (racemic), the Activity was determined as 85%.
`Cc1ccc(-c2ccsc2/C=N/NC[C@@H]2CNC[C@H](C(=O)O)C2)c(C)c1` (racemic): the Activity was 80%.
Take `Cc1ccsc1-c1sc(/C=N/NC[C@@H]2CNC[C@H](C(=O)O)C2)cc1C` (racemic): the Activity was found to be 74%.
Under `O=C(O)[C@H]1CNC[C@@H](CN/N=C/c2ccc(-c3ccccc3OC(F)(F)F)o2)C1` (racemic) stands 66%.
Under `O=C(O)[C@H]1CNC[C@@H](CN/N=C/c2ccc(C#Cc3ccccc3)s2)C1` (racemic) stands 51%; under `O=C(O)[C@H]1CNC[C@@H](CN/N=C/c2ccc([N+](=O)[O-])cc2)C1` (racemic), 83%.
Under `O=C(O)[C@H]1CNC[C@@H](CN/N=C/c2ccc3ccccc3n2)C1` (racemic) stands 81%; under `O=C(O)[C@H]1CNC[C@@H](CN/N=C/c2cccc(-c3ccccc3)c2)C1` (racemic), 52%.
For the compound `O=C(O)[C@H]1CNC[C@@H](CN/N=C/c2cccc(Oc3ccccc3)c2)C1` (racemic), the Activity was determined as 46%.
As to `O=C(O)[C@H]1CNC[C@@H](CN/N=C/c2ccccc2-c2cc(F)cc(F)c2)C1` (racemic), the Activity stood at 90%.
The same measure for `O=C(O)[C@H]1CNC[C@@H](CN/N=C/c2ccccc2-c2cc(F)ccc2F)C1` (racemic): 73%; for `O=C(O)[C@H]1CNC[C@@H](CN/N=C/c2ccccc2-c2ccc(F)cc2F)C1` (racemic): 66%; for `O=C(O)[C@H]1CNC[C@@H](CN/N=C/c2ccccc2-c2cccc(F)c2F)C1` (racemic): 58%.
In the case of `O=C(O)[C@H]1CNC[C@@H](CN/N=C/c2ccccc2-c2cccnc2)C1` (racemic), the Activity was found to be 93%.
For `O=C(O)[C@H]1CNC[C@@H](CN/N=C/c2ccccc2-c2cccs2)C1` (racemic), the Activity was determined as 87%.
As to `O=C(O)[C@H]1CNC[C@@H](CN/N=C/c2ccccc2-n2cccc2)C1` (racemic), the Activity turned out to be 91%.
As to `O=C(O)[C@H]1CNC[C@@H](CN/N=C/c2cccn2-c2ccc(C(F)(F)F)cc2)C1` (racemic), the Activity was 75%.
As to `O=C(O)[C@H]1CNC[C@@H](CN/N=C/c2ccnc3ccccc23)C1` (racemic), the Activity stood at 74%.
For the compound `O=C(O)[C@H]1CNC[C@@H](CN/N=C/c2csc3ccccc23)C1` (racemic), the Activity came to 82%.
Under `O=C(O)[C@H]1CNC[C@@H](CN/N=C/c2sccc2-c2ccc(C(F)(F)F)cc2C(F)(F)F)C1` (racemic) stands 88%.
Regarding `O=C(O)[C@H]1CNC[C@@H](CN/N=C/c2sccc2-c2ccc(Cl)cc2Cl)C1` (racemic), the Activity amounted to 81%.
Under `O=C(O)[C@H]1CNC[C@@H](CN/N=C/c2sccc2-c2ccc(F)cc2F)C1` (racemic) stands 80%.
Under `O=C(O)[C@H]1CNC[C@@H](CN/N=C/c2sccc2-c2ccccc2)C1` (racemic) stands 85%; under `O=C(O)[C@H]1CNC[C@@H](CN/N=C/c2sccc2-c2ccccc2Cl)C1` (racemic), 84%; under `O=C(O)[C@H]1CNC[C@@H](CN/N=C/c2sccc2-c2ccccc2F)C1` (racemic), 84%.
`O=C(O)[C@H]1CNC[C@@H](CN/N=C/c2sccc2-n2cccc2)C1` (racemic): the Activity was 86%.
